Experimental data published in ChEMBL document CHEMBL1152689, “Synthesis, tautomerism, and antimicrobial, anti-HCV, anti-SSPE, antioxidant, and antitumor activities of arylazobenzosuberones” (Bioorg Med Chem, 2009).
Converted amounts (≈) assume the structure as drawn. The source made the active and inactive calls. The calls are words filed in the database; no cut-off is given here.

Assays:
Aspergillus fumigatus [1] = assay: Antimicrobial activity against Aspergillus fumigatus at 1.25 ug/mL by agar diffusion method; assay type: functional; conditions: read-out: IZ
Aspergillus fumigatus [2] = assay: Antimicrobial activity against Aspergillus fumigatus at 5 ug/mL by agar diffusion method; assay type: functional; conditions: read-out: IZ
Staphylococcus aureus [3] = assay: Antimicrobial activity against Staphylococcus aureus at 2.5 ug/mL by agar diffusion method; assay type: functional; conditions: read-out: IZ
Staphylococcus aureus [4] = assay: Antimicrobial activity against Staphylococcus aureus by agar diffusion method; assay type: functional
Summary of the method: (§1)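 Agar diffusion on plates against bacteria and fungi. MIC taken as the lowest concentration giving no visible growth on the plate.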

Pseudomonas aeruginosa [5] = assay: Antimicrobial activity against Pseudomonas aeruginosa at 2.5 ug/mL by agar diffusion method; assay type: functional; conditions: read-out: IZ
Penicillium italicum [6] = assay: Antimicrobial activity against Penicillium italicum at 2.5 ug/mL by agar diffusion method; assay type: functional; conditions: read-out: IZ
Escherichia coli [7] = assay: Antimicrobial activity against Escherichia coli at 2.5 ug/mL by agar diffusion method; assay type: functional; conditions: read-out: IZ
Bacillus subtilis [8] = assay: Antimicrobial activity against Bacillus subtilis at 2.5 ug/mL by agar diffusion method; assay type: functional; conditions: read-out: IZ
Staphylococcus aureus [9] = assay: Antimicrobial activity against Staphylococcus aureus at 1.25 ug/mL by agar diffusion method; assay type: functional; conditions: read-out: IZ
[10] = tested on: Radical scavenging activity; assay: Antioxidant activity assessed as DPPH free radical scavenging activity by measuring reduction in DPPH absorbance by ELISA relative to untreated control; assay type: functional; parameters: concentration or dose not given beside the values
Summary of the method: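 Test compounds dissolved in DMSO, ascorbic acid standard in water, both serially diluted. 10 µl sample added to 90 µl of 100 µM DPPH in methanol and kept in the dark at 37 °C for 30 min. Absorbance read at 515 nm. Blank is DMSO plus DPPH. % reduction = (A_B − A_A)/A_B × 100. Run in triplicate.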

Bacillus subtilis [11] = assay: Antimicrobial activity against Bacillus subtilis at 1.25 ug/mL by agar diffusion method; assay type: functional; conditions: read-out: IZ
Escherichia coli [12] = assay: Antimicrobial activity against Escherichia coli at 5 ug/mL by agar diffusion method; assay type: functional; conditions: read-out: IZ
[13] = tested on: Syncephalastrum racemosum; assay: Antimicrobial activity against Syncephalastrum racemosum at 2.5 ug/mL by agar diffusion method; assay type: functional; conditions: read-out: IZ
Hepatitis C virus = assay: Antiviral activity against HCV by cell based replicon assay; assay type: functional, Hepacivirus hominis
Summary of the method: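 HCV replicon cells plated at 1×10^4 per well. Next day incubated at 37 °C with serially diluted compound in DMEM with 2% FBS and 0.5% DMSO. HCV RNA copy number measured by quantitative RT-PCR on total cellular RNA. Each point is the average of five replicates. Cytotoxicity measured by MTS in parallel.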

Candida albicans [14] = assay: Antimicrobial activity against Candida albicans by agar diffusion method; assay type: functional; summary of the method: as §1
Pseudomonas aeruginosa [15] = assay: Antimicrobial activity against Pseudomonas aeruginosa at 1.25 ug/mL by agar diffusion method; assay type: functional; conditions: read-out: IZ
Pseudomonas aeruginosa [16] = assay: Antimicrobial activity against Pseudomonas aeruginosa at 5 ug/mL by agar diffusion method; assay type: functional; conditions: read-out: IZ
Aspergillus fumigatus [17] = assay: Antimicrobial activity against Aspergillus fumigatus by agar diffusion method; assay type: functional; summary of the method: as §1
MC-38 = assay: Antitumor activity against mouse Colon 38 cells implanted in iv dosed C57BL/6 mouse administered as single dose; assay type: functional, organism-based
Summary of the method: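 Female C57BL/6 mice, 6 weeks old, given about 30 mg Colon 38 tumor tissue s.c. in the flank. Randomized into groups of n = 5 when tumors reached about 300 mm3 (day 1). Compound in 5% glucose given as a single iv tail-vein dose on day 1; controls received 5% glucose. Tumor volume = (length × width²)/2 and body weight tracked.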

[18] = Antioxidant activity assessed as inhibition of peroxynitrite-mediated 3-nitrotyrosine formation by HPLC; assay type: functional
Summary of the method: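 Tyrosine and peroxynitrite, each 100 µM, reacted with compound at 0–300 µM in 100 mM phosphate buffer pH 7.4 at 37 °C for 15 min. Peroxynitrite made from acidified H2O2 plus KNO2, quenched with NaOH, and kept on ice no longer than 30 min before use.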

[19] = molecular target: T1, DNA topoisomerase 1 (Homo sapiens) (UniProt P11387); assay: Inhibition of topoisomerase 1 relative to etoposide
T1 sequence (whole entry): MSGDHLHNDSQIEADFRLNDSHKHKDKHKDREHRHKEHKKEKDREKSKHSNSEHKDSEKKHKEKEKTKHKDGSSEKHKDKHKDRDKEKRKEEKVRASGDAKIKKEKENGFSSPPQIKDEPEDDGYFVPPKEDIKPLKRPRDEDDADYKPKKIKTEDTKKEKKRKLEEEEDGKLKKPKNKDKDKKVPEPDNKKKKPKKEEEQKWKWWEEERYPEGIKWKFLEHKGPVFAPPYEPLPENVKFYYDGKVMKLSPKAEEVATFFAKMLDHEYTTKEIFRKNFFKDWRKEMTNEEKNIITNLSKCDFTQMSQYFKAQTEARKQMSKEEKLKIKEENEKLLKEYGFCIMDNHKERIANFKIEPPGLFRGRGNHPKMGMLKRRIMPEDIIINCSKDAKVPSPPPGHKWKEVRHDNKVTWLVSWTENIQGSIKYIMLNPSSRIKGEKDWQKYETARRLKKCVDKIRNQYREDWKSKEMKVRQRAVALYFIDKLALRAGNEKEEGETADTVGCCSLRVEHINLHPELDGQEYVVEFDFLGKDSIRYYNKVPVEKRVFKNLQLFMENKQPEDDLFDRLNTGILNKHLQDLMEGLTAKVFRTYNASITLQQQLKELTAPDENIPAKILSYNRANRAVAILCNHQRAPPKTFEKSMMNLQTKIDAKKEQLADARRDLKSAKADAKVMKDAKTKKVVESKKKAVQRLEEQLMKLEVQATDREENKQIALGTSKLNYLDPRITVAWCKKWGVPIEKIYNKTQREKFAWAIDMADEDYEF

Staphylococcus aureus [20] = assay: Antimicrobial activity against Staphylococcus aureus at 5 ug/mL by agar diffusion method; assay type: functional; conditions: read-out: IZ
Bacillus subtilis [21] = assay: Antimicrobial activity against Bacillus subtilis at 5 ug/mL by agar diffusion method; assay type: functional; conditions: read-out: IZ
Penicillium italicum [22] = assay: Antimicrobial activity against Penicillium italicum at 5 ug/mL by agar diffusion method; assay type: functional; conditions: read-out: IZ
[23] = tested on: Syncephalastrum racemosum; assay: Antimicrobial activity against Syncephalastrum racemosum by agar diffusion method; assay type: functional; summary of the method: as §1
Measles morbillivirus = assay: Antiviral activity against Measles virus infected in intracranially dosed hamster assessed as inhibition of subacute sclerosing panencephalitis; assay type: functional
Summary of the method: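 Hamsters under ether anesthesia injected intracranially, into the subarachnoid space at 2 mm depth, at 5, 10 and 20 mg/kg/day for 10 days. Four animals per group sacrificed on days 1–20. Brains homogenized in PBS and centrifuged, supernatant deproteinized with ethanol, then MIC in brain tissue determined by HPLC and bioassay.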

Candida albicans [24] = assay: Antimicrobial activity against Candida albicans at 5 ug/mL by agar diffusion method; assay type: functional; conditions: read-out: IZ
[25] = molecular target: DNA topoisomerase 2-alpha (Mus musculus) (UniProt Q01320); assay: Inhibition of topoisomerase 2 from mouse P388 cells assessed as relaxation of pBR322 DNA by agarose gel electrophoresis relative to etoposide; assay type: cell-based
Summary of the method: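 Topoisomerase II purified from P388 cells. One unit relaxes 0.125 µg supercoiled pBR322 DNA, incubated with or without inhibitor at 30 °C for 1 h in 50 mM Tris-HCl pH 8.0, 100 mM KCl, 10 mM MgCl2, 0.5 mM DTT, 1 mM ATP and 30 µg/ml BSA. Products run on 0.7% agarose in TBE, stained with ethidium bromide and imaged under UV.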

Bacillus subtilis [26] = assay: Antimicrobial activity against Bacillus subtilis by agar diffusion method; assay type: functional; summary of the method: as §1
Escherichia coli [27] = assay: Antimicrobial activity against Escherichia coli at 1.25 ug/mL by agar diffusion method; assay type: functional; conditions: read-out: IZ
[28] = tested on: Syncephalastrum racemosum; assay: Antimicrobial activity against Syncephalastrum racemosum at 1.25 ug/mL by agar diffusion method; assay type: functional; conditions: read-out: IZ
Aspergillus fumigatus [29] = assay: Antimicrobial activity against Aspergillus fumigatus at 2.5 ug/mL by agar diffusion method; assay type: functional; conditions: read-out: IZ
Candida albicans [30] = assay: Antimicrobial activity against Candida albicans at 2.5 ug/mL by agar diffusion method; assay type: functional; conditions: read-out: IZ
[31] = tested on: Syncephalastrum racemosum; assay: Antimicrobial activity against Syncephalastrum racemosum at 5 ug/mL by agar diffusion method; assay type: functional; conditions: read-out: IZ
Penicillium italicum [32] = assay: Antimicrobial activity against Penicillium italicum at 1.25 ug/mL by agar diffusion method; assay type: functional; conditions: read-out: IZ
Candida albicans [33] = assay: Antimicrobial activity against Candida albicans at 1.25 ug/mL by agar diffusion method; assay type: functional; conditions: read-out: IZ

Sequence of DNA topoisomerase 2-alpha (Mus musculus) (Q01320 whole entry): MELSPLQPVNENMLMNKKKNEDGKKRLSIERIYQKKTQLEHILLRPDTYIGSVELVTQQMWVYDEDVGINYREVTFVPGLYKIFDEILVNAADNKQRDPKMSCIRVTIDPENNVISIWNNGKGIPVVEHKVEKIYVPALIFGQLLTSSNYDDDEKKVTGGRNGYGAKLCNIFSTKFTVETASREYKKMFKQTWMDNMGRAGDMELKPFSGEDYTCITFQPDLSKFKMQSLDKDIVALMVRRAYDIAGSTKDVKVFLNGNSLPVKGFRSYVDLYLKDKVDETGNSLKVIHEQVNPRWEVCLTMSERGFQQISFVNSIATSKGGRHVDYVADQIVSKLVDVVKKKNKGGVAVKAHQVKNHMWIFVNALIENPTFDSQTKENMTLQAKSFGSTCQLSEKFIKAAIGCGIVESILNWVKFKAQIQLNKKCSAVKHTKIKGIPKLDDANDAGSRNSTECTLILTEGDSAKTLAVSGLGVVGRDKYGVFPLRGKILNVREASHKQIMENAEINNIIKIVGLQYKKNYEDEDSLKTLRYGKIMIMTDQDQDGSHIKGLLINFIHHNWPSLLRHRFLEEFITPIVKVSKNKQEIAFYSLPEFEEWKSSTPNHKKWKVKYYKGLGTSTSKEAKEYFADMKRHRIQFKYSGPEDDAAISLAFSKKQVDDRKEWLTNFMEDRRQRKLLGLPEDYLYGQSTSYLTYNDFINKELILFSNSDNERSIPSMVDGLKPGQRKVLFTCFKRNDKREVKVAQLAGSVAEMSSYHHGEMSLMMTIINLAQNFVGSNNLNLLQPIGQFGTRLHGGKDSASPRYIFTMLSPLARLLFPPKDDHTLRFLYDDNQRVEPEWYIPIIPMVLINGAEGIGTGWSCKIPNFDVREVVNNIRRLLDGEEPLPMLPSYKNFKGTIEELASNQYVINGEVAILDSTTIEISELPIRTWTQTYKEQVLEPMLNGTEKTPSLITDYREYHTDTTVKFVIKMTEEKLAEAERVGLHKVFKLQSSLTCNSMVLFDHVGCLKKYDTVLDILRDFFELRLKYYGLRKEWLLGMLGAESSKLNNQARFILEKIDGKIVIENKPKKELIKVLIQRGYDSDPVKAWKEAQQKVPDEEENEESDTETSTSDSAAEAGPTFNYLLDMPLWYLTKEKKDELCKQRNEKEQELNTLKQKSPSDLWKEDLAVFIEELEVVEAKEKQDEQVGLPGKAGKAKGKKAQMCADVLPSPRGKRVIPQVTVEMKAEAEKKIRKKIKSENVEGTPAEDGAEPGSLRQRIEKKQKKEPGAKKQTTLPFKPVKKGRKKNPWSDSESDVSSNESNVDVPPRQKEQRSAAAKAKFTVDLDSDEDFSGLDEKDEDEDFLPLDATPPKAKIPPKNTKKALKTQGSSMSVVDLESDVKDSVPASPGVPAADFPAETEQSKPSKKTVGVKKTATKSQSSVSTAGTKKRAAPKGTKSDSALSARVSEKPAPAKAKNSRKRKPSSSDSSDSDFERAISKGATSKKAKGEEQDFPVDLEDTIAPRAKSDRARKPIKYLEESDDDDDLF

Question: For Cc1ccc(N/N=C2\CCCc3ccccc3C2=O)cc1, which zone of inhibition at 1.25 µg/mL (Aspergillus fumigatus [1]) is on record?
Answer: The zone of inhibition at 1.25 µg/mL was 9 mm.

Question: What about the zone of inhibition at 5 µg/mL (Aspergillus fumigatus [2]) of the same molecule?
Answer: Its zone of inhibition at 5 µg/mL is 22 mm.

Question: And the zone of inhibition at 2.5 µg/mL (Staphylococcus aureus [3])?
Answer: Its zone of inhibition at 2.5 µg/mL is 8 mm.

Question: And the MIC (Staphylococcus aureus [4])?
Answer: Its MIC is 0.625 mg/L (≈ 2.25 µM).

Question: And the zone of inhibition at 2.5 µg/mL (Pseudomonas aeruginosa [5])?
Answer: Its zone of inhibition at 2.5 µg/mL is 0 mm.

Question: And the zone of inhibition at 2.5 µg/mL (Penicillium italicum [6])?
Answer: The zone of inhibition at 2.5 µg/mL was 0 mm.

Question: What about the zone of inhibition at 2.5 µg/mL (Escherichia coli [7]) of the same molecule?
Answer: The zone of inhibition at 2.5 µg/mL was 0 mm.

Question: What about the zone of inhibition at 2.5 µg/mL (Bacillus subtilis [8]) of the same molecule?
Answer: Its zone of inhibition at 2.5 µg/mL is 6 mm.

Question: And the zone of inhibition at 1.25 µg/mL (Staphylococcus aureus [9])?
Answer: Its zone of inhibition at 1.25 µg/mL is 5 mm.

Question: What about the Activity [10] of the same molecule?
Answer: Its Activity is 80.1%.

Question: What about the zone of inhibition at 1.25 µg/mL (Bacillus subtilis [11]) of the same molecule?
Answer: The zone of inhibition at 1.25 µg/mL was 4 mm.

Question: And the zone of inhibition at 5 µg/mL (Escherichia coli [12])?
Answer: Its zone of inhibition at 5 µg/mL is 7 mm.

Question: And the zone of inhibition at 2.5 µg/mL [13]?
Answer: The zone of inhibition at 2.5 µg/mL was 12 mm.

Question: And the MIC (Hepatitis C virus)?
Answer: The MIC was 1.14 mg/L (≈ 4.1 µM).

Question: What about the MIC (Candida albicans [14]) of the same molecule?
Answer: The MIC was 1.25 mg/L (≈ 4.49 µM).

Question: And the zone of inhibition at 1.25 µg/mL (Pseudomonas aeruginosa [15])?
Answer: The zone of inhibition at 1.25 µg/mL was 0 mm.

Question: What about the zone of inhibition at 5 µg/mL (Pseudomonas aeruginosa [16]) of the same molecule?
Answer: Its zone of inhibition at 5 µg/mL is 0 mm.

Question: What about the MIC (Aspergillus fumigatus [17]) of the same molecule?
Answer: Its MIC is 0.313 mg/L (≈ 1.12 µM).

Question: And the Activity (MC-38)?
Answer: The Activity was “Active”.

Question: What about the IC50 [18] of the same molecule?
Answer: Its IC50 is 56.3 µM.

Question: And the Ratio [19]?
Answer: Its Ratio is 4.2.

Question: What about the zone of inhibition at 5 µg/mL (Staphylococcus aureus [20]) of the same molecule?
Answer: Its zone of inhibition at 5 µg/mL is 12 mm.

Question: And the zone of inhibition at 5 µg/mL (Bacillus subtilis [21])?
Answer: The zone of inhibition at 5 µg/mL was 16 mm.

Question: And the zone of inhibition at 5 µg/mL (Penicillium italicum [22])?
Answer: Its zone of inhibition at 5 µg/mL is 0 mm.

Question: What about the MIC [23] of the same molecule?
Answer: The MIC was 0.625 mg/L (≈ 2.25 µM).

Question: What about the MIC (Measles morbillivirus) of the same molecule?
Answer: The MIC was 7.06 mg/L (≈ 25.4 µM).

Question: What about the zone of inhibition at 5 µg/mL (Candida albicans [24]) of the same molecule?
Answer: Its zone of inhibition at 5 µg/mL is 14 mm.

Question: What about the Ratio [25] of the same molecule?
Answer: The Ratio was 4.27.

Question: And the MIC (Bacillus subtilis [26])?
Answer: The MIC was 0.625 mg/L (≈ 2.25 µM).

Question: And the zone of inhibition at 1.25 µg/mL (Escherichia coli [27])?
Answer: Its zone of inhibition at 1.25 µg/mL is 0 mm.

Question: And the zone of inhibition at 1.25 µg/mL [28]?
Answer: The zone of inhibition at 1.25 µg/mL was 7 mm.

Question: And the zone of inhibition at 2.5 µg/mL (Aspergillus fumigatus [29])?
Answer: The zone of inhibition at 2.5 µg/mL was 13 mm.

Question: And the zone of inhibition at 2.5 µg/mL (Candida albicans [30])?
Answer: The zone of inhibition at 2.5 µg/mL was 6 mm.

Question: And the zone of inhibition at 5 µg/mL [31]?
Answer: Its zone of inhibition at 5 µg/mL is 18 mm.

Question: And the zone of inhibition at 1.25 µg/mL (Penicillium italicum [32])?
Answer: The zone of inhibition at 1.25 µg/mL was 0 mm.

Question: What about the zone of inhibition at 1.25 µg/mL (Candida albicans [33]) of the same molecule?
Answer: Its zone of inhibition at 1.25 µg/mL is 2 mm.
